Reference: ChEMBL document CHEMBL1126310, “Affinity probes for the avermectin binding proteins” (J Med Chem, 1992)
In brackets after ≈: the same amount, converted by molar mass.

Legend:
Type in all cases: functional
Caenorhabditis elegans [1] = experiment: Compound was evaluated for the biological activity by Caenorhabditis elegans motility assay.
Method in brief: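 About 100 worms per tube, rinsed and resuspended in Krebs bicarbonate buffer pH 7.4. Compounds in DMSO, final 1% DMSO in 500 μL. After 16 h at 22 °C, motility scored by microscope; percentage of immotile worms determined at several concentrations per compound.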

Artemia salina = experiment: Compound was evaluated for the biological activity by (Artemia salina) brine shrimp immobilization assay
Method in brief: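 Compounds dissolved at 1 mg/mL in acetonitrile, tested in duplicate as 2-fold serial dilutions in acetonitrile across a row. Brine shrimp added in 0.20 mL brine per well. Immobilization scored by microscope after 6 h at room temperature; IC100 reported.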

Caenorhabditis elegans [2] = experiment: Compound was evaluated for the binding affinity for Caenorhabditis elegans avermectin using Caenorhabditis elegans membrane homogenates using [3H]IVM as radioligand
Method in brief: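 C. elegans worms washed with 50 mM HEPES pH 7.4, homogenized; 1000g supernatant spun at 28 000g, pellet resuspended to about 12.5 μg protein/mL. Membranes (1.0 mL) incubated with [3H]-IVM (22,23-ditritioivermectin) at 22 °C for 45 min with and without analogs. Filtration over GF/B filters, rinse with cold HEPES containing 0.25% Triton X-100, scintillation counting; IC50 reported.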

Row | IC50 (Caenorhabditis elegans [2]) [nM] | Compound | ED50 (Caenorhabditis elegans [1]) [µg/mL] | IC100 (Artemia salina) [ng/mL] | EC50 (Caenorhabditis elegans [1]; read-out: ED50 (the source's name)) [µg/mL] | IC50 (Caenorhabditis elegans [2]; Caenorhabditis elegans, 45 min) [nM]
1 | – | IVERMECTIN [listing 1 of 2 here] | 0.007 | 430 | – | –
2 | – | CCC(C)[C@H]1O[C@]2(CC[C@@H]1C)C[C@@H]1C[C@@H](C/C=C(\C)C(OCOCCN3CC3)[C@@H](C)/C=C/C=C3\COC4[C@H](O)C(C)=C[C@@H](C(=O)O1)[C@]34O)O2 (stereo partly specified) | – | 3470 | 0.048 (≈ 0.07 µM) | 5
3 | 0.1 | IVERMECTIN [listing 2 of 2 here] | – | – | – | –
